Calls of active or inactive are those of the source. No cut-off for these calls is given here.
How the values were obtained:
[1] = biological target: T1, Protein disulfide-isomerase (Homo sapiens, UniProt P07237); assay: Inhibition of recombinant human N-terminal His-tagged PDI expressed in Escherichia coli BL21 (DE3) pLysS assessed as reduction in enzyme-mediated bovine insulin aggregation
Target sequence in this assay (P07237 whole entry): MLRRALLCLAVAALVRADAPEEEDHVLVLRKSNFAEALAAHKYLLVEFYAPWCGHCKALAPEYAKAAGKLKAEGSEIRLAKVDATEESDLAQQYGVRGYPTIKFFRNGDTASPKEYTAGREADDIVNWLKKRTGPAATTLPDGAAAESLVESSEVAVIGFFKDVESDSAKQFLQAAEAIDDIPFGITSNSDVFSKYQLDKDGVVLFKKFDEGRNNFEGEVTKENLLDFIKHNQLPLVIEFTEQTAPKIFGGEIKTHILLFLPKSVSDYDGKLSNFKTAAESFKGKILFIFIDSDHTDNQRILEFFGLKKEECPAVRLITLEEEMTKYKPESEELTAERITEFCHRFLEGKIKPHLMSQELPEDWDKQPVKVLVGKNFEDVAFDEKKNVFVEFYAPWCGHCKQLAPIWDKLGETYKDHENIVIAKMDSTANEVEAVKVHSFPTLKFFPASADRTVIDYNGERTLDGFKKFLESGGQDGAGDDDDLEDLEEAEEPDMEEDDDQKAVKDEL

[2] = tested on: U-87 MG; assay: Cytotoxicity against human U87MG cells assessed as inhibition of cell proliferation at <IC50 measured after 72 hrs by MTT assay relative to control; assay type: functional, U-87MG ATCC
[3] = Therapeutic ratio of IC50 for HFF1 cells to IC50 for human NU04 cells
Summary of the method: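 Ratio of two growth-inhibition IC50s, HFF-1 normal human fibroblasts over NU04 glioma cells. Cells were grown as monolayers at 37 °C in 5% CO2, with NU04 seeded at 4000 cells/well. After overnight attachment, cells were exposed to compound or vehicle for 72 h. MTT (3 mg/mL) was added for 4 h, and formazan dissolved in DMSO was read at 570 nm. IC50s came from nonlinear regression of log concentration-response curves, with at least three independent experiments.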

[4] = biological target: T1, Protein disulfide-isomerase; assay: Binding affinity to recombinant human N-terminal His-tagged PDI expressed in Escherichia coli BL21 (DE3) pLysS assessed as change in melting temperature at 100 uM by ROX dye based thermal shift assay
Summary of the method: (§1)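 Purified wild-type, C53S/C397S or H256A PDI at 0.5 mg/mL in 50 mM Tris, pH 7.0, with or without 100 μM compound, was mixed with ROX dye in a 20 µL well. DMSO (5% in buffer) was the control. Samples were heated 25–99 °C at 1 °C/min, and the Boltzmann melting temperature shift versus DMSO was reported. Mean ± SD of three experiments.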
Target sequence in this assay (P07237 18-508 limits assumed): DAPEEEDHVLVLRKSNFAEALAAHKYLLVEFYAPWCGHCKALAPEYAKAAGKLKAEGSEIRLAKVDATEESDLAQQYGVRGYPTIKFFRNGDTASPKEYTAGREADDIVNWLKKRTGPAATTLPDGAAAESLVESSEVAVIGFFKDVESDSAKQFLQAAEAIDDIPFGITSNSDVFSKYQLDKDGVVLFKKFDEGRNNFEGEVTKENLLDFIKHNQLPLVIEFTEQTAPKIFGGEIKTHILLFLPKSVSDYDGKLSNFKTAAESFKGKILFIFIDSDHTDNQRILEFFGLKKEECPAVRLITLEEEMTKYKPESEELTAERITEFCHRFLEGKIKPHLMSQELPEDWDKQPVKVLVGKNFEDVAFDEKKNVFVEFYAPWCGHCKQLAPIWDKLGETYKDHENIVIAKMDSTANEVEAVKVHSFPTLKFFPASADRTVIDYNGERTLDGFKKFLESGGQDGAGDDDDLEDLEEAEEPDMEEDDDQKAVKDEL

[5] = tested on: Protein disulfide-isomerase (Homo sapiens), P07237 [H256A]; assay: Binding affinity to recombinant human N-terminal His-tagged PDI H256A mutant expressed in Escherichia coli BL21 (DE3) pLysS assessed as change in melting temperature at 100 uM by ROX dye based thermal shift assay; summary of the method: as §1
[6] = tested on: A 172; assay: Antimigratory activity against human A172 cells assessed as reduction in cell migration towards wound area at 10 uM measured after 24 hrs by Giemsa staining based microscopic analysis; assay type: functional
Summary of the method: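 A172 cells plated at 50,000 cells/well, incubated overnight at 37 °C, 5% CO2, then held 24 h in serum-free DMEM. A scratch was made, compounds were added, and cells grew 24 h until DMSO-control wells closed. Cells were Giemsa-stained and imaged at 10X.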

[7] = tested on: D54 cell line; assay: Inhibition of colony formation in 1 to 6 Gy-irradiated human D54 cells at 1 uM measured after 10 to 12 days by crystal violet staining based assay; assay type: functional, cell-based
Summary of the method: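 D54 cells irradiated at 0, 1, 2, 4 or 6 Gy and plated immediately at 200–1000 cells/well according to dose. Treated with DMSO, 0.05 μM PACMA31 or 1 μM compounds, grown 10–12 days, then colonies stained with 0.1% crystal violet.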

[8] = biological target: T1, Protein disulfide-isomerase; assay: Binding affinity to recombinant human N-terminal His-tagged PDI expressed in Escherichia coli BL21 (DE3) pLysS by ROX dye based thermal shift assay
Summary of the method: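 Thermal shift conditions: PDI (0.5 mg/mL, 50 mM Tris, pH 7.0) with ROX dye, heated 25–99 °C at 1 °C/min. […] Kd was fitted from melting-temperature change versus vehicle.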
Target sequence in this assay (P07237 whole entry): as the sequence (P07237 whole entry) above

[9] = tested on: A 172; assay: Antimigratory activity against human A172 cells at 30 uM measured after 4 hrs by Giemsa staining based transwell migration assay; assay type: functional, cell-based
Summary of the method: (§2)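 A172 cells (1 x 10^5) were treated with compound and seeded into inserts with 8.0 μm PET membrane in serum-free medium. DMEM with 10% FBS was in the lower well; wells without FBS served as control. After 4 h, migrated cells were Giemsa-stained and imaged at 10X, 5 fields per well.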

[10] = biological target: T1, Protein disulfide-isomerase; assay: Inhibition of recombinant human N-terminal His-tagged PDI expressed in Escherichia coli BL21 (DE3) pLysS assessed as reduction in enzyme-mediated bovine insulin aggregation at 40 uM measured after 1 hr in presence of 1 to 2 mM NAC
Summary of the method: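 Compounds pretreated with NAC for 30 min at 37 °C, then added to the insulin reductase assay at final 40 μM compound with 0, 1, 2 or 5 mM NAC. The assay uses 0.4 μM PDI preincubated 1 h at 37 °C, then DTT and bovine insulin, read at 620 nm, with % activity at 80 min.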
Target sequence in this assay (P07237 18-508 limits assumed): as the sequence (P07237 18-508 limits assumed) above

[11] = tested on: U-87 MG; assay: Up regulation of HMOX1 gene expression in human U87MG cells at 16 uM incubated for 4 hrs followed by bromouridine addition during last 30 mins of incubation by TRIzol-reagent based Bru-Seq analysis relative to control; assay type: functional, U-87MG ATCC
Summary of the method: (§3)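 U87MG cells exposed to compound or DMSO vehicle for 4 h, with 2 mM bromouridine added for the final 30 min. Total RNA isolated with TRIzol; Bru-labelled nascent RNA captured on anti-BrdU antibody-conjugated magnetic beads and sequenced. Transcript abundance expressed as RPKM relative to DMSO. Experiment performed once.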

[12] = tested on: U-87 MG; assay: Up regulation of NMRAL2P gene expression in human U87MG cells at 16 uM incubated for 4 hrs followed by bromouridine addition during last 30 mins of incubation by TRIzol-reagent based Bru-Seq analysis relative to control; assay type: functional, U-87MG ATCC; summary of the method: as §3
[13] = tested on: U-87 MG; assay: Up regulation of HSPH1 gene expression in human U87MG cells at 16 uM incubated for 4 hrs followed by bromouridine addition during last 30 mins of incubation by TRIzol-reagent based Bru-Seq analysis relative to control; assay type: functional, U-87MG ATCC; summary of the method: as §3
[14] = tested on: U-87 MG; assay: Up regulation of FTH1 gene expression in human U87MG cells at 16 uM incubated for 4 hrs followed by bromouridine addition during last 30 mins of incubation by TRIzol-reagent based Bru-Seq analysis relative to control; assay type: functional, U-87MG ATCC; summary of the method: as §3
[15] = tested on: U-87 MG; assay: Down regulation of IL1B gene expression in human U87MG cells at 16 uM incubated for 4 hrs followed by bromouridine addition during last 30 mins of incubation by TRIzol-reagent based Bru-Seq analysis relative to control; assay type: functional, U-87MG ATCC; summary of the method: as §3
[16] = tested on: U-87 MG; assay: Down regulation of CTGF gene expression in human U87MG cells at 16 uM incubated for 4 hrs followed by bromouridine addition during last 30 mins of incubation by TRIzol-reagent based Bru-Seq analysis relative to control; assay type: functional, U-87MG ATCC
[17] = tested on: A 172; assay: Antimigratory activity against human A172 cells at 10 uM measured after 4 hrs by Giemsa staining based transwell migration assay; assay type: functional, cell-based; summary of the method: as §2
[18] = tested on: U-87 MG; assay: Up regulation of MMP1 gene expression in human U87MG cells at 10 uM incubated for 4 hrs followed by bromouridine addition during last 30 mins of incubation by TRIzol-reagent based Bru-Seq analysis relative to control; assay type: functional, U-87MG ATCC; summary of the method: as §3
[19] = tested on: U-87 MG; assay: Down regulation of ZNF404 gene expression in human U87MG cells at 10 uM incubated for 4 hrs followed by bromouridine addition during last 30 mins of incubation by TRIzol-reagent based Bru-Seq analysis relative to control; assay type: functional, U-87MG ATCC; summary of the method: as §3
[20] = tested on: U-87 MG; assay: Down regulation of MAD2L1 gene expression in human U87MG cells at 10 uM incubated for 4 hrs followed by bromouridine addition during last 30 mins of incubation by TRIzol-reagent based Bru-Seq analysis relative to control; assay type: functional, U-87MG ATCC
Summary of the method: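 Nascent transcription (Bru-seq) in U87MG cells: treatment at 10 μM for 4 h, with 2 mM bromouridine added for the final 30 min. Total RNA isolated with TRIzol; Bru-labelled RNA captured using anti-BrdU antibody on magnetic beads, then sequenced. Transcript traces reported as RPKM compared with DMSO-treated cells. Single experiment.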

Sequence of Protein disulfide-isomerase (Homo sapiens), P07237 [H256A] (P07237 whole entry H256A): as the sequence (P07237 whole entry) above, with H256A counted along it

SMILES | IC50 [1] | ΔTm [4] | Activity [5] | inhibition [10] | inhibition (INH) [2] | Ratio IC50 [3] | Activity [6] | inhibition [7] | Activity [9] | other results
O=C(/C=C/c1ccc(-c2cccnc2)cc1)c1cccc(O)c1 | 350 nM | 2.83 °C | Active | – | >50% | 4.57 | Active | Active | – | –
N#Cc1cccc(/C=C/C(=O)c2ccc(O)cc2)c1 | – | 2.85 °C | inactive | – | – | 5.8 | Active | Active | Active | Kd [8]: 9800 nM
CCCCCN(CCCCC)S(=O)(=O)c1ccc(C(=O)/C=C/c2cccc(O)c2)cc1 | 810 nM | 3.58 °C | Active | Active | – | 3.85 | Active | – | Active | –

Continued, in another order:

IC50 [1] | ΔTm [4] | Activity [5] | inhibition [10] | SMILES | inhibition (INH) [2] | Ratio IC50 [3] | Activity [6] | inhibition [7] | Activity [9] | other results
120 nM | 1.86 °C | Active | Active | COC(=O)c1cccc(/C=C/C(=O)c2cccc(O)c2)c1 | >50% | 0.77 | Active | – | – | fold change (FC) [11]: 21.6; fold change (FC) [12]: 15; log2FC [12]: 4.1; fold change (FC) [13]: 5; fold change (FC) [14]: 1.9; fold change (FC) [15]: 5.5; fold change (FC) [16]: 3.1
160 nM | 0.52 °C | – | – | CCCCCN(CCCCC)S(=O)(=O)c1ccc(C(=O)/C=C/c2cccc(C#N)c2)cc1 | – | 0.67 | Active | – | Active | Activity [17]: Active; fold change (FC) [18]: 32.1; fold change (FC) [19]: 2.7; fold change (FC) [20]: 2.4

Source: ChEMBL document CHEMBL4390639, “Design, Synthesis, and Biological Evaluation of Novel Allosteric Protein Disulfide Isomerase Inhibitors” (J Med Chem, 2019)
